Assay [1] concerns MOLT-4. Kind of assay: Growth inhibition of human MOLT4 cells incubated for 24 hrs by MTT assay. The format is functional, cell-based. Conditions: MOLT-4, 24 h. (Tetrazolium dyes change colour on reduction, which living cells bring about.)
Assay [2] has as its system MOLT-4. Kind of assay: Potency index, ratio of monastrol IC50 to compound IC50 for human MOLT4 cells. The format is functional.
Assay [3] has as its system MOLT-4. The experiment in a line: Cell cycle arrest in human MOLT4 cells assessed as accumulation of apoptotic cells in pre-G phase at 0.16 uM after 24 hrs by propidium iodide staining based flow cytometry (reference value: 0.88%). The format is functional. The essentials: (§1)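 MOLT-4 cells (1×10^6) exposed 24 h to 0.160 or 0.430 μM test agent, DMSO (0.002%) control; trypsinized, washed in ice-cold PBS, fixed in ice-cold 70% ethanol ≥2 h at 4°C, washed, stained with propidium iodide DNA kit; cell cycle distribution (pre-G, G0/G1, S, G2/M) by flow cytometry.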

The test system of assay [4] is MOLT-4. Kind of assay: Cell cycle arrest in human MOLT4 cells assessed as accumulation at G0/G1 phase at 0.16 uM after 24 hrs by propidium iodide staining based flow cytometry (reference value: 74.22%). The format is functional. A digest of the protocol: as §1
(A flow cytometer gives signals particle by particle.)

Assay [5] has as its system MOLT-4. Kind of assay: Cell cycle arrest in human MOLT4 cells assessed as accumulation at G2/M phase at 0.16 uM after 24 hrs by propidium iodide staining based flow cytometry (reference value: 4.35%). The format is functional. The essentials:
as §1

In assay [6] the test system is MOLT-4. The experiment in a line: Cell cycle arrest in human MOLT4 cells assessed as accumulation at S phase at 0.16 uM after 24 hrs by propidium iodide staining based flow cytometry (reference value: 20.55%). It counts as functional. A digest of the protocol:
as §1

Assay [7] has as its system MOLT-4. Kind of assay: Induction of apoptosis in human MOLT4 cells assessed as live cells at 0.16 uM after 24 hrs by Annexin V-FITC/propidium iodide staining based flow cytometry (reference value: 99.12%). It counts as functional.
Assay [8] concerns MOLT-4. The experiment in a line: Induction of apoptosis in human MOLT4 cells assessed as early apoptotic cells at 0.16 uM after 24 hrs by Annexin V-FITC/propidium iodide staining based flow cytometry (reference value: 0.53%). The format is functional.
The subject of assay [9] is MOLT-4. The experiment in a line: Induction of apoptosis in human MOLT4 cells assessed as late apoptotic cells at 0.16 uM after 24 hrs by Annexin V-FITC/propidium iodide staining based flow cytometry (reference value: 0.24%). The format is functional.
The subject of assay [10] is MOLT-4. Kind of assay: Induction of apoptosis in human MOLT4 cells assessed as necrotic cells at 0.16 uM after 24 hrs by Annexin V-FITC/propidium iodide staining based flow cytometry (reference value: 0.11%). It counts as functional.
The subject of assay [11] is MOLT-4. Kind of assay: Induction of apoptosis in human MOLT4 cells assessed as increase in apoptotic cells at 0.16 uM after 24 hrs by Annexin V-FITC/propidium iodide staining based flow cytometry relative to control. The format is functional.
In assay [12] the test system is HL-60(TB). The experiment in a line: Potency index, ratio of monastrol IC50 to compound IC50 for human HL-60(TB) cells. It counts as functional.
The subject of assay [13] is HL-60(TB). The experiment in a line: Cell cycle arrest in human HL-60(TB) cells assessed as accumulation of apoptotic cells in pre-G phase at 0.112 uM after 24 hrs by propidium iodide staining based flow cytometry (reference value: 1.44%). The format is functional.
Assay [14] relates to HL-60(TB). The experiment in a line: Cell cycle arrest in human HL-60(TB) cells assessed as accumulation at G0/G1 phase at 0.112 uM after 24 hrs by propidium iodide staining based flow cytometry (reference value: 68.43%). The format is functional.
Assay [15] has as its system HL-60(TB). The experiment in a line: Cell cycle arrest in human HL-60(TB) cells assessed as accumulation at G2/M phase at 0.112 uM after 24 hrs by propidium iodide staining based flow cytometry (reference value: 7.29%). It counts as functional.
In assay [16] the test system is HL-60(TB). Kind of assay: Cell cycle arrest in human HL-60(TB) cells assessed as accumulation at S phase at 0.112 uM after 24 hrs by propidium iodide staining based flow cytometry (reference value: 22.84%). The format is functional.
For assay [17], the system named is HL-60(TB). Kind of assay: Induction of apoptosis in human HL-60(TB) cells assessed as live cells at 0.112 uM after 24 hrs by Annexin V-FITC/propidium iodide staining based flow cytometry (reference value: 98.57%). The format is functional.
Assay [18] has as its system HL-60(TB). The experiment in a line: Induction of apoptosis in human HL-60(TB) cells assessed as early apoptotic cells at 0.112 uM after 24 hrs by Annexin V-FITC/propidium iodide staining based flow cytometry (reference value: 0.84%). It counts as functional.
The subject of assay [19] is HL-60(TB). The experiment in a line: Induction of apoptosis in human HL-60(TB) cells assessed as late apoptotic cells at 0.112 uM after 24 hrs by Annexin V-FITC/propidium iodide staining based flow cytometry (reference value: 0.39%). It counts as functional.
In assay [20] the test system is HL-60(TB). Kind of assay: Induction of apoptosis in human HL-60(TB) cells assessed as necrotic cells at 0.112 uM after 24 hrs by Annexin V-FITC/propidium iodide staining based flow cytometry (reference value: 0.2%). It counts as functional.
The test system of assay [21] is HL-60(TB). The experiment in a line: Induction of apoptosis in human HL-60(TB) cells assessed as increase in apoptotic cells at 0.112 uM after 24 hrs by Annexin V-FITC/propidium iodide staining based flow cytometry relative to control. The format is functional.

In the case of `CCOC(=O)C1=C(C)NC(SCc2nnc(-c3ccc(Cl)cc3)o2)=NC1c1ccc(Cl)cc1Cl` (stereo unspecified), the 50% inhibitory concentration (IC50) in the assay on MOLT-4 [1] was 80 nM. In the assay with MOLT-4 [2], the “Ratio IC50” value stood at 3. The Activity was determined as 17.83% in the assay on MOLT-4 [3]; 38.52% in the assay with MOLT-4 [4]; 26.61% in the assay on MOLT-4 [5]; 17.04% in the assay with MOLT-4 [6]; 82.17% in the assay on MOLT-4 [7]; 10.48% in the assay with MOLT-4 [8]. In addition, the Activity came to 5.89% with MOLT-4 [9] and 1.46% in the assay with MOLT-4 [10]. The “fold change (FC)” value in the assay on MOLT-4 [11] was 21.
In the assay on MOLT-4 [1], `CCOC(=O)C1=C(C)NC(SCc2nnc(-c3ccc(Cl)cc3)o2)=NC1c1cccc(Cl)c1` (stereo unspecified) displayed an IC50 of 1790 nM. Also, in the assay on HL-60(TB) [12], the “Ratio IC50” value came to 2.5. Besides, the Activity in the assay with HL-60(TB) [13] was found to be 24.72%; in the assay with HL-60(TB) [14], 32.88%; in the assay with HL-60(TB) [15], 14.81%; in the assay with HL-60(TB) [16], 27.59%; in the assay on HL-60(TB) [17] it was 75.28%; in the assay on HL-60(TB) [18], 17.09%. Also, the Activity came out at 6.67% with HL-60(TB) [19] and 1.36% in the assay with HL-60(TB) [20]. In addition, the “fold change (FC)” value in the assay on HL-60(TB) [21] turned out to be 19.3.
Consider `CCOC(=O)C1=C(C)NC(SCc2nnc(-c3ccc(Cl)cc3)o2)=NC1c1ccc(Cl)cc1` (stereo unspecified), for which the IC50 in the assay on MOLT-4 [1] was 623 nM. Also, the “Ratio IC50” value with HL-60(TB) [12] was determined as 1.5.
`CCOC(=O)C1=C(C)NC(SCc2nnc(-c3ccc(Cl)cc3)o2)=NC1c1ccc(Br)cc1` (stereo unspecified) displayed an IC50 in the assay on MOLT-4 [1] of 86 nM. In addition, the “Ratio IC50” value in the assay on MOLT-4 [2] was 3.

A word on the IC50: it is the midpoint of a concentration-inhibition curve.

Values taken from ChEMBL document CHEMBL4190234, “Design, synthesis and anticancer activity of new monastrol analogues bearing 1,3,4-oxadiazole moiety” (Eur J Med Chem, 2017).
